In the library only some 3.7% were active in any assay of this set; here they are far more common.
procasp3 activ = activators of human procaspase-3 D3A mutant, primary screen, biochemical, absorbance, PC-3 D3A mutant, single concentration | AID 463141, 2010 | Caspase-3 (Homo sapiens), P42574 | activation, % at 8.5 µM | actives 0.11% (n = 330,000) | recombinant procaspase-3 D3A, Ac-DEVD-pNA absorbance 405 nm;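 active means activation above the mean of all tested compounds plus 3 SD, cut at about 21% in these data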;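 further: 0% = DMSO alone and 100% = DMSO wells spiked with extra 5 µM PC-3 D3A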
Target sequence (P42574 whole entry D9A/D28A/D175A): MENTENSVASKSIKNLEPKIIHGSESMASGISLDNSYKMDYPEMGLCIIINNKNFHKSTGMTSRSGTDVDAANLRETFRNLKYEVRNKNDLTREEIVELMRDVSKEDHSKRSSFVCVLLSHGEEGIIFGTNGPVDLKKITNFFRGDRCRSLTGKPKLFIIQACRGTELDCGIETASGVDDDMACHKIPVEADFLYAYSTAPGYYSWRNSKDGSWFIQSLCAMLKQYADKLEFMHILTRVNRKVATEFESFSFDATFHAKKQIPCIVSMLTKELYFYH
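Evaluation: percent activation relative to control range; Material: Procaspase-3 D3A mutant, all three cleavage aspartates alanine; Compound: single dose, 8.5 µM nominal compound, 0.8% DMSO; Replication: one well per compound; Signal: absorbance at 405 nm, 0 and 120 min; Schedule: 1 h preincubation plus 2 h reaction at 25 °C.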
aDG glyco act = activators of alpha-DG glycosylation, primary screen, uHTS, Pro5-aDG cells, AlphaScreen | alpha-DG glycosylation AlphaScreen (IIH6); 0% Pro5, 100% B10-LARGE cell signal | activation, % at 10 µM | actives 0.22% (n = 360,000) | AID 624168, 2012;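 active means activation of at least 8% versus controls, or a plate z-score of at least 8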;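 further: Pro5 are CHO cells carrying HIG-tagged alpha-DG that lacks glycosylation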
NR3A LBD binder = binders of NR3A ligand-binding domain, primary screen, biophysical, differential scanning fluorimetry, uHTS. Glutamate receptor ionotropic, NMDA 3A (GRIN3A) ligand-binding domain. NR3A LBD differential scanning fluorimetry, Tm shift; 0% = protein alone, 100% = glycine-bound protein. Tm shift relative to glycine control, % at 25 µM. actives 2.5% (n = 340,000);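 active means melting temperature shift of at least 10% of the positive control shift, at one fixed dose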
proCasp7 act = procaspase-7 activators, primary screen, counter-screen for procaspase-3 activator project, biochemical, absorbance, HTS, human; recombinant procaspase-7, Ac-DEVD-pNA absorbance 405 nm; D23A/D198A/D206A triple mutant, cannot self-cleave; scale: DMSO 0, 5 µM enzyme 100; AID 463210, 2010; Caspase-7 (Homo sapiens), P55210; activation, % at 8.5 µM; actives 0.093% (n = 330,000);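 active means percent activation above the screen-wide mean plus 3 SD, cut at about 25% in these data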
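Assay system: Uncleavable procaspase-7 mutant enzyme / Input: 2 µM procaspase-7 mutant as dispensed / Dosing: single nominal 8.5 µM compound dose, 0.8% DMSO final / Timing: 1 h enzyme–compound preincubation and 2 h substrate reaction, both 25 °C / Detection: p-Nitroaniline absorbance at 405 nm, read at 0 and 120 min / Replication: singlicate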
MPTP block = mitochondrial permeability transition pore inhibitors, primary screen, biochemical, isolated mouse mitochondria, absorbance. actives 1.4% (n = 360,000). AID 602449, 2012. inhibition, % at 10 µM. Ca2+ swelling absorbance, 30 min;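 active means inhibition of 50% or more, scaled per plate between neutral and stimulator controls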;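 further: 0% = DMSO wells given calcium and 100% = 1 mM EGTA wells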
* marks the source's active call; other numbers are inactive results; nt = no result given.

SMILES	procasp3 activ	aDG glyco act	NR3A LBD binder	proCasp7 act	MPTP block
COc1cccc(C2C3=C(N=c4s/c(=C\c5cccc(O)c5)c(=O)n42)c2ccccc2CC3)c1OC (stereo unspecified)	-2	1	31*	4	6
COc1ccccc1-c1cnc(C(O)c2c(C)cc(C)cc2C)[nH]1 (stereo unspecified)	nt	0	nt	nt	2
O=C(O)C1C2C=CC(C2)C1C(=O)OC1CC2CCC1C2 (stereo unspecified)	9	0	14*	6	0
Cc1nccc(-c2cccc(N/N=C(\C#N)C(=O)c3ccccc3)c2)n1	-1	0	0	-18	34
N#Cc1cc([N+](=O)[O-])ccc1NC(=O)CSc1n[nH]c(=O)[nH]c1=O	6	0	-10	8	1
COc1ccc(NC(=O)CSc2nnc(C)s2)cc1S(=O)(=O)N1CCOCC1	1	0	0	-2	-1
Cc1cc(C)nc(NS(=O)(=O)c2ccc(NS(=O)(=O)c3ccccc3)cc2)n1	2	0	4	16	-2
O=c1c(Cc2ccc(Cl)cc2Cl)c(O)ccn1Cc1ccc(Cl)cc1	-3	0	22*	-3	15
O=C(NCCCN1CCOCC1)c1ccc(Sc2cccc(Cl)c2)c([N+](=O)[O-])c1	-3	0	19*	3	3
Cc1cc(C)cc(C(=O)NCCC(=O)N2CCC3(CC2)NCCc2[nH]cnc23)c1	1	0	1	-11	2
O=C1CC(N2CCOCC2)C(=O)N1c1cc(Cl)cc(Cl)c1 (stereo unspecified)	6	0	0	8	-1
CC(=O)Nc1ccc(S(=O)(=O)Nc2cc(C)c(-n3nc4ccccc4n3)cc2O)cc1	3	0	10*	-3	0
O=C1CCCC(=O)C1=C1SCCCS1	0	0	11*	-4	2
O=C(Nc1ccc(S(=O)(=O)N2CCOCC2)cc1)c1cc(-c2ccccc2O)n[nH]1	2	0	27*	-2	46
CCOc1ccc(S(=O)(=O)N2c3ccccc3CC2C)cc1 (stereo unspecified)	-3	0	14*	-9	6
Cc1ccc2nc(-c3ccc(NS(=O)(=O)c4ccc(F)cc4)cc3)sc2c1	9	0	31*	6	25
Nc1[nH]n(-c2ccccc2)c(=O)c1N=Nc1ccc2ncsc2c1	-32	0	14*	-21	4
CC(C)N1CCCC(C)(C(=O)Nc2nc3ccccc3[nH]2)C1 (stereo unspecified)	nt	0	nt	nt	0
COc1ccc(NC(=O)CC(C)c2ccccc2)cc1S(=O)(=O)N1CCOCC1 (stereo unspecified)	-3	0	1	-4	-1
CCOC(=O)C1(CC2CCCCO2)CCN(C(=O)Nc2ccc(SC)cc2)CC1 (stereo unspecified)	1	0	-8	4	-1
O=C(Nc1ccc(N2C(=O)C3CCCCC3C2=O)cc1Cl)c1cccs1 (stereo unspecified)	8	0	18*	11	0
CC(C)C[C@H]1CNC(=S)N1CC1CCCN1C[C@H](CC(C)C)N1C[C@H](Cc2ccc(O)cc2)N(CC2CCCCC2)C1=S (stereo partly specified)	nt	0	12*	nt	4
Cc1ccc(-n2c(SCC(N)=O)nc3c(c2=O)C2(CCCC2)Cc2ccccc2-3)cc1	-3	0	13*	-8	0
CCNC(=O)COC(=O)c1ccc(-n2nc(C)cc2C)cc1	3	0	-2	3	-1
COc1ccccc1NC(=O)c1nnn(Cc2ccccc2)c1NC(C)=O	-3	3	3	6	0
COc1ccc(/C=C2\C(=O)ON=C2c2ccccc2)cc1	5	0	19*	9	1
Cc1cccc(-c2nc(Nc3cccc(O)c3)c3ccccc3n2)c1	5	0	32*	-3	4
O=[N+]([O-])c1cccc(/C=N/Nc2cc(Cl)nc(-c3ccccc3)n2)c1	3	3	28*	17	6
Cc1ccc(NNC(=O)c2ccno2)cc1Cl	-10	0	0	-7	2

Assay outcomes deposited in PubChem by several laboratories.
